RGS4 inh = RGS4 inhibitors, primary screen, cell-based, HEK293 M3R inducible RGS4, calcium flux | Regulator of G-protein signaling 4 (Homo sapiens), P49798 | Fluo-4 calcium flux; hits give high values; triggered by carbachol at its EC20 | B-score at 10 µM | 310,000 compounds, 0.45% hits | AID 463165, 2010;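 active = B-score, a plate-corrected calcium signal, over three deviations above library mean, with baseline fluorescence within five deviations of library mean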;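 note: RGS4 expression induced by doxycycline in cells with stable M3 receptor; B-score is computed from the integrated fluorescence ratio over baseline after carbachol; higher B-score means a larger calcium signal and so more RGS4 inhibition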
Target sequence (P49798 whole entry, looked up): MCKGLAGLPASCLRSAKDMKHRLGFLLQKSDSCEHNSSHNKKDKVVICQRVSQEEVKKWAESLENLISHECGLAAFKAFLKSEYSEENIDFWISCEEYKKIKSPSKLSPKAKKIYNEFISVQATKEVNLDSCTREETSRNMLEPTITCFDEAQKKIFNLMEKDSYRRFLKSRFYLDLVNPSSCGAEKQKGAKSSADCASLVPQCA
MrgX1 antag = antagonists of human MrgX1 receptor, primary screen, HEK293 cells, Fluo-4 calcium flux. Mas-related G-protein coupled receptor member X1 (Homo sapiens), Q96LB2. BAM8-22 antagonism; hits give low values. 310,000 compounds, 1.3% hits. B-score at 10 µM;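 active = calcium-response B-score plate-corrected more than 3 library SD below zero, starting fluorescence within 5 deviations, no agonist response on first addition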;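 note: peak minus trough fluorescence over baseline after final BAM8-22 challenge near maximal dose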
Target sequence (Q96LB2 whole entry, looked up): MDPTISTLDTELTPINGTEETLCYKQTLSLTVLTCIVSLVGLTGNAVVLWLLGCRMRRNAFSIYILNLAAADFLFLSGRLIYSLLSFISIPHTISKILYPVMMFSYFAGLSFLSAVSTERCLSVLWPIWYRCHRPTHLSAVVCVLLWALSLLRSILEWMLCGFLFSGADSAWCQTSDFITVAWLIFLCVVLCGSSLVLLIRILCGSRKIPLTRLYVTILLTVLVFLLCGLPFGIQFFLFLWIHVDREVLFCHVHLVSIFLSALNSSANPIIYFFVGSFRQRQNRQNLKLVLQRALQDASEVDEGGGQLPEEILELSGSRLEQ
MrgX1 agonist = agonists of human MrgX1 receptor, primary screen, HEK293 cells, Fluo-4 calcium flux; Mas-related G-protein coupled receptor member X1 (Homo sapiens), Q96LB2; Fluo-4 calcium fluorescence, agonist mode; hits give high values; B-score at 10 µM; 310,000 compounds, 0.44% hits;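 active = calcium response B-score plate-corrected fluorescence ratio at least 3 library SD, with starting fluorescence B-score inside 5 SD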
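Test system: Stable human MrgX1 HEK293 cell line | Schedule: Overnight plating before 1 h dye loading | Read-out basis: Baseline-normalised fluorescence change ratio, B-scored | Detection: Kinetic calcium dye fluorescence, Fluo-4 NW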
MrgX1 allo act = positive allosteric modulators of MrgX1, primary screen, HEK293 cells, Fluo-4 calcium flux; Mas-related G-protein coupled receptor member X1 (Homo sapiens), Q96LB2; FDSS; hits give high values; AID 588675, 2011; 310,000 compounds, 0.63% hits; B-score at 10 µM;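 active = plate-corrected calcium response at least 3 library SD above typical, normal starting fluorescence, not activating the receptor alone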;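 note: compound read alongside a low EC10 to EC30 dose of BAM8-22 agonist; peak minus trough fluorescence over baseline measured at the second addition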
RGS4 act = RGS4 potentiators or activators, primary screen, cell-based, HEK293 M3R inducible RGS4, calcium flux. carbachol calcium flux Fluo4; hits give low values. B-score at 10 µM. 310,000 compounds, 0.92% hits. AID 463111, 2010;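 active = B-score of the integrated calcium signal more than 4 SD below the library mean, with starting fluorescence not abnormally high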;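 note: negative B-score means reduced calcium response which marks RGS4 activation or potentiation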
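test system = HEK293 cells with stable M3R and inducible RGS4 | schedule = recording 10 s baseline at 1 Hz, 100 s post-agonist | technique = Fluo4-AM (2 µM) calcium-flux fluorescence, kinetic read | measure = Agonist-evoked peak-minus-minimum fluorescence over baseline, integrated ratio, B score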
MrgX1 allo conf = MrgX1 positive allosteric modulators, duplicate retest, confirmation, HEK293 cells, Fluo-4 calcium flux; 1,200 compounds, 13% hits; activation (ratio percentage), % at 10 µM; Fluo-4 calcium fluorescence, FDSS; AID 602413, 2012; shares compounds with MrgX1 allo act;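 active = ratio at least 3 SD above the weak peptide control, stable starting fluorescence, no direct agonism earlier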;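 note: compound followed by low BAM8-22 agonist challenge near EC20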
HEK293 Ca flux = nonspecific calcium signal in parental HEK293, confirmation, counter-screen for MrgX1 antagonist project, parental HEK293 cells, Fluo-4 calcium flux | AID 624111, 2012 | 4,000 compounds, 2% hits | shares compounds with MrgX1 antag | fluorescence ratio F(max-min)/F0 at 10 µM | Fluo-4 calcium fluorescence, FDSS;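 active = duplicate-averaged calcium fluorescence ratio at least three times the standard deviation of buffer wells, a nonspecific response in parental cells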
HEK293 Ca counter = calcium response in parental HEK293 cells, primary screen, counter-screen for MrgX1 allosteric activator project, cell-based, Fluo-4 calcium flux, duplicate; shares compounds with MrgX1 antag; Fluo-4 fluorescence ratio; hits give high values; fluorescence ratio F(max-min)/F0 at 10 µM; 4,000 compounds, 0.4% hits; AID 624114, 2012;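 active = calcium fluorescence ratio, averaged over duplicates, at least 3 SD of the buffer-well ratio, meaning a nonspecific response in receptor-free cells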;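 note: untransfected parental HEK293 lacking MrgX1 used as counterscreen for MrgX1 allosteric activators; fluorescence change taken during the second addition on a kinetic imager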
HEK293 Ca cntr2 = calcium response in parental HEK293 cells, primary screen, counter-screen for MrgX1 agonist project, cell-based, Fluo-4 calcium flux, duplicate, agonist mode | 4,000 compounds, 8.7% hits | shares compounds with MrgX1 antag | fluorescence ratio F(max-min)/F0 at 10 µM | AID 624115, 2012 | Fluo-4 calcium fluorescence (FDSS); hits give high values;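 active = calcium fluorescence ratio at least three times the spread of buffer wells, meaning a non-specific response in parental cells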
* hit, by the source's call; i = inactive; x = no result given. Most compounds without a hit are left out; they make up all but 3.5% or so of the library.

SMILES	RGS4 inh	MrgX1 antag	MrgX1 agonist	MrgX1 allo act	RGS4 act	MrgX1 allo conf	HEK293 Ca flux	HEK293 Ca counter	HEK293 Ca cntr2
COc1ccc(Nc2nc(C)c3ccccc3n2)cc1	i	i	i	15*	i	i	i	i	i
CCc1ccc2oc(=O)cc(CN3CCCCC3)c2c1	i	i	i	i	i	x	x	x	x
Cc1cc(C(=O)CCl)c(C)n1Cc1ccco1	i	i	i	7*	i	i	i	i	i
Cc1cccc(NC(=O)C23CCC(C)(C2Br)C3(C)C)c1 (stereo not drawn)	i	i	i	20*	i	i	i	i	i
CC(=Nc1ccc(Br)cc1)c1sc2ccccc2c1O	i	i	i	i	i	x	x	x	x
COC(=O)c1cc(S(=O)(=O)N2CCCC2=O)c(Cl)cc1Cl	i	i	i	i	i	x	x	x	x
Cc1cc(/C=C2\C(=N)N3N=C(C(C)C)SC3=NC2=O)c(C)n1-c1ccccc1	i	i	i	i	i	x	x	x	x
Cc1ccccc1OCC(=O)Nc1ccccc1N1CCOCC1	i	i	i	6.8*	i	i	i	i	i
CCc1ccc(/C=N/NC(=O)Cc2cccn2C)cc1	i	i	i	27*	i	13%*	i	i	i
Cc1ccc(C(=O)Nc2ncnc3sc4c(c23)CCCCC4)cc1	i	i	i	6.7*	i	8.1%*	i	i	i
N/C(=N\OC(=O)c1ccc(=O)n(Cc2ccc(Cl)cc2)c1)c1ccccn1	i	i	i	i	i	x	x	x	x
O=c1[nH]c2ccccc2nc1-c1ccccc1	i	i	i	i	i	x	x	x	x
Cc1ccc(OCC(=O)NCc2n[nH]c(=O)c3ccccc23)cc1	i	i	i	i	i	x	x	x	x
Cc1cc(C)n(/N=C/c2cc(Cl)cc(Cl)c2O)c(=O)c1	i	i	i	21*	i	i	0.43*	i	77*
Cc1cc(C)n(CCC(=O)N2c3ccccc3CC2C)n1 (stereo not drawn)	i	i	i	i	i	x	x	x	x
CN1/C(=C/C2CC(=O)NC2=O)C(C)(C)c2ccccc21 (stereo not drawn)	x	i	i	7*	x	i	i	i	i
CC(=O)NCC(=O)NC1CCCc2c1cnn2-c1ccc(C(C)(C)C)cc1 (stereo not drawn)	i	i	i	9*	i	i	i	i	i
O=C(c1ccc(OC2CCN(C/C=C/c3ccc(F)cc3)CC2)cc1)N1CCCC1	i	i	i	i	i	x	x	x	x
COc1ccc(-c2nc(CS(=O)(=O)CC(=O)NCc3ccccc3OC)c(C)o2)cc1	i	i	i	i	i	x	x	x	x
Cc1ccn2c(NC3CCCC3)c(-c3ccncc3)nc2c1	i	i	i	7.3*	i	14%*	i	i	i
COc1ccc(NCC(=O)Nc2ccc(Br)cc2F)c(OC)c1	i	i	i	9.2*	i	i	i	i	i
O=C(CCC(=O)N1CCOc2ccccc21)Nc1ccccc1Cl	i	i	i	i	i	x	x	x	x
C[C@H]1CN=C(Nc2ccccc2)N1CC1CCCCC1	i	i	i	i	i	x	x	x	x
O=S(=O)(c1ccccc1)N(CC(O)COc1ccccc1)c1ccccc1 (stereo not drawn)	i	i	i	7.8*	i	i	i	i	i
COc1ccc2c(-c3ccccc3)cc(=S)[nH]c2c1	i	i	i	i	i	x	x	x	x
SMILES	RGS4 inh	MrgX1 antag	MrgX1 agonist	MrgX1 allo act	RGS4 act	MrgX1 allo conf	HEK293 Ca flux	HEK293 Ca counter	HEK293 Ca cntr2
S=C(Nc1ccccc1)Nc1ccc(Cl)cc1Cl	i	i	i	i	i	x	x	x	x
Cc1cc(C(=O)CN2C(=O)NC3(CCC(C)CC3)C2=O)c(C)n1C (stereo not drawn)	i	i	i	12*	i	i	i	i	i
O=C(CSc1nnc(-c2ccc(Br)cc2)n1CCc1ccccc1)NC1CCS(=O)(=O)C1 (stereo not drawn)	i	i	i	i	i	x	x	x	x
CC(/C=N/NC(=O)c1nnn(-c2nonc2N)c1CN1CCCCC1)c1ccccc1 (stereo not drawn)	i	i	i	i	i	x	x	x	x
COc1cccc(CN2CC(C(=O)NC3CCCCCC3)CCC2=O)c1 (stereo not drawn)	i	i	i	i	i	x	x	x	x
CCOC(=O)c1sc(=NC(=O)COc2ccccc2)n(C)c1C	i	i	i	11*	i	i	i	i	i
O=C(NCc1cccnc1)C(=O)NCC1OCCN1S(=O)(=O)c1cc(F)ccc1F (stereo not drawn)	i	i	i	16*	i	i	i	i	i
COC(=O)c1sc(NC(=S)NC(=O)c2cccc(Br)c2)nc1C	i	i	i	i	i	x	x	x	x
O=c1c2ccccc2c2ccccc2c(=O)n1CC1CCCO1 (stereo not drawn)	i	i	i	9.2*	i	i	i	i	i
CCc1cccc(OCC(=O)Nc2ccccc2N2CCCC2)c1	i	i	i	19*	i	i	i	i	i
Cc1cccc2nc(-c3ccco3)oc(=O)c12	i	i	i	i	i	x	x	x	x
COc1cc(C(O)c2nc3ccccc3n2C(C)C)cc(OC)c1OC (stereo not drawn)	i	i	i	i	i	x	x	x	x
Cc1nc2ccc3nc(NC(=O)C4COc5ccccc5O4)sc3c2s1 (stereo not drawn)	i	i	i	8.1*	i	7.8%*	i	i	i
CCN(CC)S(=O)(=O)c1cc(C(=O)Nc2cc(C)[nH]n2)ccc1Cl	i	i	i	i	i	x	x	x	x

Compound activity as filed in PubChem.
